Rows were chosen to be rich in hits. Some 3.7% of all compounds tested hit in one or more screens of this group.
GAA850 FXN act: frataxin GAA850 promoter activation. HEK293 lucGAA850 FXN promoter luciferase reporter, 24 h; percent of 10 µM SAHA response. activation, % at 6 µM. hit rate 0.56% among 360,000;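 active = activation above the average of all compounds screened plus 3 SD, cutoff fixed separately per campaign, cut at about 7.5% in these data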;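 also: 0% = DMSO wells and 100% = 10 µM SAHA wells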
JMJD2C inh: inhibitors of human GASC-1 (JMJD2C) demethylase | Q9H3R0 | GST-JMJD2C(1-420) H3K9me3 demethylation, DELFIA europium | inhibition, % at 2.35 µM | hit rate 0.069% among 330,000 | AID 2099;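 active = more than half of a compound's replicate wells show inhibition beyond 50%, single wells judged on their own value; inconclusive = some, but no more than half, of replicates pass 50% inhibition; inactive = no replicate passes 50% inhibition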;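 also: signal counts dimethyl H3K9 product captured on neutravidin plate; 0% = median of DMSO wells and 100% = 0.3 times that DMSO median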
Target sequence (Q9H3R0 1-420 limits assumed): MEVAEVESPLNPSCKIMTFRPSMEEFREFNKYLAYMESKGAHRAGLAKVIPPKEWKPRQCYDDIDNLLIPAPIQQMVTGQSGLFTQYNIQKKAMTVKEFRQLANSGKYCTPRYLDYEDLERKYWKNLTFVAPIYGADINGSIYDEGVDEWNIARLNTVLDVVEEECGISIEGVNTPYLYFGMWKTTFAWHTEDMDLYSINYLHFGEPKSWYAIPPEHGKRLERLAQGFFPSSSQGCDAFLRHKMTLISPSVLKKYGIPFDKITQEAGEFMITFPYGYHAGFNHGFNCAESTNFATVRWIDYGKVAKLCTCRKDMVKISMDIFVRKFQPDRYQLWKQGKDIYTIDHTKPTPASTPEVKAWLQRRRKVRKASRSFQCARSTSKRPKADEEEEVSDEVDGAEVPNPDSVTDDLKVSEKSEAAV
SR-BI HDL uptake: inhibitors of mouse SR-BI mediated HDL lipid uptake; ldlA[mSR-BI] CHO cells, DiI-HDL uptake fluorescence, 3 h; inhibition, % at 12.5 µM; hit rate 0.96% among 320,000;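 active = mean replicate inhibition of at least 70% and a set share of replicates each scoring 70 or more; inconclusive = meets just one of the two criteria; inactive = fails both criteria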;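 also: 0% = median of neutral control wells and 100% = median of positive control wells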
AHR activator: activators of human aryl hydrocarbon receptor | AID 2796 | AHR-responsive luciferase reporter cells, luminescence | hit rate 2.5% among 320,000 | activation, % at 5 µM; in the data active = activation above about 47%;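 also: 0% = vehicle wells and 100% = reference agonist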
SR-BI uptake up: enhances SR-BI lipid uptake from DiI-HDL; CHO ldlA[mSR-BI] cells, DiI-HDL uptake fluorescence, 3 h; 100 = double the neutral-control signal; activation, % at 12.5 µM; hit rate 0.096% among 320,000;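 active = mean replicate activation of at least 60% and every replicate at or above 60%; inconclusive = mean or all-replicate condition met, but not both; inactive = mean below 60% and not all replicates reaching 60%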;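 also: 0% = median plate neutral-control signal and 100% = twice that signal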
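material = CHO ldlA[mSR-BI] cells | medium = Ham's F12 with 0.5% BSA, HEPES 25 mM, pH 7.4 | reagent = fluorescent DiI-HDL, 10 µg/mL final | compound dosing = single-point compound dose | incubation = 3 h, 37 °C | measured by = bottom-read fluorescence, 550/595 nm | measure = HDL uptake via cellular fluorescence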
An asterisk follows results filed as active; i = inactive; ? = inconclusive; nt = not tested or not shown.

SMILES	GAA850 FXN act	JMJD2C inh	SR-BI HDL uptake	AHR activator	SR-BI uptake up
OC(CNc1ccccc1)COc1ccc(OCC(O)CNc2ccccc2)cc1 (stereo not drawn)	-0.6	0.2	73.6*	5.8	-73.6
CN(C)S(=O)(=O)Oc1ccsc1C(=O)Nc1ccc(C(F)(F)F)cc1	2.4	1.1	10.5	55.3*	-10.5
Cc1cc(C)cc(OCc2nc3ncc(Br)cc3[nH]2)c1	-4.6	17.7	-27.8	69.4*	27.8
O=C1CCC(C(=O)OCC(=O)N2N=C3/C(=C\c4ccccc4)CCCC3C2c2ccccc2)N1 (stereo not drawn)	0.3	nt	-2.8	nt	2.8
Cc1ccc(Nc2nc(N/N=C\c3ccc4c(c3)OCO4)nc(N3CCOCC3)n2)cc1	1.2	-4.2	86.0*	28.5	-86.0
CCc1c(C)nc(SCC(=O)c2cccs2)c(C#N)c1C	5.0	0.3	6.7	94.0*	-6.7
O=C(NN=C1CCCC1)c1ccccc1OCCOc1ccccc1	3.9	-5.0	-1.1	30.7	1.1
Oc1ccccc1N=Cc1ccc[nH]1	1.4	2.7	-35.4	24.3	35.3
CCOC(=O)c1c(C)[nH]c(C(=O)OCc2csc(CC(=O)Nc3ccccc3C)n2)c1C	-2.2	-0.6	81.0*	9.2	-81.0
O=C(N1CCN(S(=O)(=O)c2ccc(Cl)cc2)CC1)n1ccnc1	0.3	20.7	-65.1	0.8	65.1*
O=C(CNCc1ccccn1)Nc1ccc([N+](=O)[O-])cc1C(=O)Nc1ccccc1F	1.1	-1.4	nt	74.8*	nt
NC(N)=N/N=C/c1ccccc1OC(F)F	-0.1	3.4	-16.0	26.2	16.0
O=[N+]([O-])c1cc([N+](=O)[O-])c(Oc2cc(F)cc(F)c2)cc1NN1CCCCC1	-1.5	-0.1	-5.3	4.9	5.3
O=C(OCc1ccccc1F)c1cc2ccccc2cc1O	1.3	-8.5	-14.8	4.4	14.8
CCOc1ccccc1NC(=O)N1CCc2ccccc2C1	1.8	61.2	30.7	68.4*	-30.7
O=C(CNC(=O)C12CC3CC(CC(C3)C1)C2)N1CCCC(C(F)(F)F)C1 (stereo not drawn)	0.5	nt	nt	nt	nt
COc1cc(/C=N/NC(=O)c2cc(-c3ccccc3)sc2N)cc(OC)c1OC	nt	-1.4	nt	49.3*	nt
COC(=O)C1=C(C(=O)OC)SC(=C2C(=S)C(C)(C)N(C(=O)C3CC3)c3ccccc32)S1	0.6	-8.2	97.4*	-0.5	-97.4
CCn1ncc(Br)c1C(=O)Nc1ccc(C(=O)OC(C)C)cc1	1.7	-14.1	56.5	-5.0	-56.5
Cc1nc(N2CCN(Cc3nc4ccccc4[nH]3)CC2)c2oc3ccccc3c2n1	0.9	-2.6	-2.4	3.2	2.4
CCOc1nc(C)ccc1-c1noc(-c2ccccc2OC)n1	1.9	10.8	27.0	49.8*	-27.0
COc1ccc(NS(=O)(=O)c2cccc(C(=O)N3CCN(Cc4cc(OC)ccc4OC)CC3)c2)cc1	-1.0	5.7	74.5*	6.8	-74.4
CC(=O)N1CCC(CCCC2CCN(C(C)=O)CC2)CC1	1.5	8.8	22.4	1.6	-22.4
CCN1C(=O)/C(=C2/Sc3ccc(OC)cc3N2C)SC1=Nc1cccc(O)c1	-1.7	1.6	94.1*	5.8	-94.1
C/C(=N\NC(=O)c1ccccc1[N+](=O)[O-])c1c(O)cc(C)oc1=O	-3.4	4.5	-9.4	5.4	9.4
SMILES	GAA850 FXN act	JMJD2C inh	SR-BI HDL uptake	AHR activator	SR-BI uptake up
Cc1csc(SCC(=O)Nc2ccc(F)cc2Cl)n1	2.2	4.8	4.1	0.2	-4.1
Cc1ccc(NS(=O)(=O)c2ccc(OCC(=O)NCc3ccccn3)cc2)cc1	0.2	8.0	-7.1	5.2	7.1
COc1ccccc1N1C(=O)S/C(=C\c2cccs2)C1=O	1.8	-2.1	1.4	77.9*	-1.4
O=C(Nc1cc2c(oc1=O)CCCC2=O)c1ccccc1	-1.2	-7.7	5.9	61.6*	-5.9
CN(C)S(=O)(=O)c1cc(C(=O)OCCn2cnc3c2c(=O)n(C)c(=O)n3C)ccc1Cl	0.4	28.5	-9.9	1.6	9.9
COc1ccc(CSc2ncnc3sccc23)cc1F	2.5	1.3	1.8	-3.4	-1.8
CCOc1ccccc1NC(=O)CN1C(=O)CSC(C)C1=O (stereo not drawn)	-1.2	4.0	2.4	1.1	-2.4
O=C(CNc1ccccc1)N/N=C/c1c[nH]c2ccccc12	0.2	4.9	-7.1	50.4*	7.1
O=C(CCC(=O)Nc1ccc(F)cc1)N/N=C/c1c[nH]c2ccccc12	-0.3	18.9	16.7	50.3*	-16.7
COc1ccc(-c2cc(=O)c3cc(F)ccc3[nH]2)cc1	3.0	1.8	0.7	18.4	-0.7
N/C(=N/OC(=O)c1cccc([N+](=O)[O-])c1)c1cccc([N+](=O)[O-])c1	-2.3	8.9	12.6	2.9	-12.6
O=C(NC(=S)Nc1ccccc1N1CCCC1)c1ccccc1Br	2.8	0.7	51.4	74.8*	-51.4
COc1cc(OC)c(OC)cc1/C=C/c1cc(C(=O)O)c2ccccc2n1	3.7	0.5	nt	1.7	nt
O=c1c2ccccc2nc(/C=C/c2ccccc2)n1CCc1ccccc1	0.1	3.6	-1.0	9.0	1.0
COc1ccc(/C=N\NC(=O)c2ccccc2Br)cc1COc1ccc(F)cc1	0.1	-4.7	79.3*	0.6	-79.3
CN1CCN(c2ccccc2NC(=O)c2ccc(-c3ccc(Cl)c(Cl)c3)o2)CC1	2.9	5.5	22.2	63.4*	-22.2
CCCc1ccc(S(=O)(=O)N2CCN(C(C)C(=O)NCc3ccccc3)CC2)cc1 (stereo not drawn)	-1.3	nt	-19.0	nt	19.0
O=C(c1cccn2c(=O)c3cc(Br)ccc3nc12)N1CCN(c2ccccn2)CC1	0.9	nt	7.4	74.3*	-7.4
C[C@]12CCC(O)CC1=CCC1C2CC[C@]2(C)/C(=N\NC(N)=S)CCC12 (stereo partly drawn)	0.6	4.2	90.4*	0.1	-90.4
Cn1c2ccccc2c2cc(/C=C(\NC(=O)c3ccccc3)C(=O)O)ccc21	3.0	-2.3	-4.9	12.9	12.9
O=C(N/C(=C\c1ccc(Br)cc1)c1nc2ccccc2[nH]1)c1ccco1	2.3	3.7	17.7	75.0*	-17.7
Cc1ccc(-c2nc(N)c3c(-c4ccc(C)cc4)nn(C(C)(C)C)c3n2)cc1	2.8	48.7	33.1	0.2	-33.1
O=C(Cc1ccc(Br)cc1)NCc1ccccc1	-3.5	4.5	-9.9	0.3	9.9
Cc1nn(C)c(C(=O)NNC(=S)NC2CCCCC2)c1Br	4.1	-4.3	1.2	-2.9	-1.2
O=C(NCCS(=O)(=O)N1CCN(c2ccccc2)CC1)c1cccc(F)c1	1.9	?	5.1	1.2	-5.1
O=C(NCc1cccc(C(F)(F)F)c1)C1CCCN(c2cnccn2)C1 (stereo not drawn)	0.8	-28.0	-3.8	52.0*	3.8
O=C(Cc1ccc(NC(=O)C2CCCN(C(=O)C3CCCC3)C2)cc1)Nc1cccc(C(=O)N2CCCCC2)c1 (stereo not drawn)	-1.3	nt	73.3*	nt	-73.3
